Experimental data gathered from unrelated publications.
Protocols differ between the studies behind these lines.
Target: Serine/threonine-protein kinase D1 (PRKD1, Homo sapiens, UniProt Q15139)
Residues used in one study (Q15139 1-912): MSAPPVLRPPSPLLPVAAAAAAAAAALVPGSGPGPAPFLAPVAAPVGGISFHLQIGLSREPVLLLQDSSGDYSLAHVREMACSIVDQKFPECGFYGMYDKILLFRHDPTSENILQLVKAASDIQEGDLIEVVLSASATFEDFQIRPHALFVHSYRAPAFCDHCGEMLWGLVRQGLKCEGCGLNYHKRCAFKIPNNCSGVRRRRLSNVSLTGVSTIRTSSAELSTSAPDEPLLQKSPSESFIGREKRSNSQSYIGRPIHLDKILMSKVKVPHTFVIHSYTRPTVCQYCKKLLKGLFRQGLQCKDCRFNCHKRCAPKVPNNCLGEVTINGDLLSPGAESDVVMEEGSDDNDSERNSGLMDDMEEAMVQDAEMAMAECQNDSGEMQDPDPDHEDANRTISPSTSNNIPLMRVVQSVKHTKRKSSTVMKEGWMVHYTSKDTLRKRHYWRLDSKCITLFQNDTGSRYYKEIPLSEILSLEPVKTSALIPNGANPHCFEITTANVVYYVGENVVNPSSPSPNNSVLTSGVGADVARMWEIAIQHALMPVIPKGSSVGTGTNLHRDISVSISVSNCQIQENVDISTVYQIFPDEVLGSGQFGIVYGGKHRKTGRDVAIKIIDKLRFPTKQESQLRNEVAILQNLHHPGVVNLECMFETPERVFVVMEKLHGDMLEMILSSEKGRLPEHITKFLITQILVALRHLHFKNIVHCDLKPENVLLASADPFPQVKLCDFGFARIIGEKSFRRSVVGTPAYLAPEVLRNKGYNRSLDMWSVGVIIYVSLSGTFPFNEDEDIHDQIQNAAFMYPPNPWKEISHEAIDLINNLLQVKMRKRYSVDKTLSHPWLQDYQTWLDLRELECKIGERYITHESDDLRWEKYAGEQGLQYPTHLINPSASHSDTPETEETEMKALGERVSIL

SMILES | observed | mode | technique | tested at | quantity | value
COc1cc(Nc2ncc(F)c(Nc3ccc4c(n3)NC(=O)C(C)(C)O4)n2)cc(OC)c1OC | binding | – | – | 10 µM | inhibition | 17%
N#CC1(c2ccccn2)CCN(Cc2cc(C(=O)O)c(=O)n3ccccc23)CC1 | cell-free assay | – | competition with immobilised ligand | 1 µM | remaining binding | 87%
Cn1cc(-c2cccc(N3CCc4c(sc5c4CC(C)(C)C5)C3=O)c2CO)cc(Nc2ccncn2)c1=O | enzyme activity | inhibitor | – | 1 µM | inhibition | 2%
CC(C)(C)c1cc(C=C(C#N)C#N)cc(Br)c1O | enzyme activity | inhibitor | – | 0.5 µM | remaining activity | 100%
Cn1cc(-c2cc(F)cc(N3CCn4c(cc5c4CCCC5)C3=O)c2CO)cc(Nc2ccc(N3CCN(C4COC4)CC3)cn2)c1=O | enzyme activity | inhibitor | – | 0.1 µM | inhibition | 12%
COc1ncccc1-c1cnn2ccc(N3CCN(C(=O)OC(C)C)CC3)nc12 | binding | – | competition with immobilised ligand | 1 µM | remaining binding | 100%
O=c1[nH]c2ccccc2n1C1CCN(Cc2ccc(-c3[nH]c4cc5ncnc5cc4nc3-c3ccccc3)cc2)CC1 | cell-free assay | – | – | 0.5 µM | remaining signal | 94.7%
Cn1cncc1[C@](O)(COc1ccc(C#N)cc1-c1ccc(OC(F)(F)F)cc1)c1ccc(C#N)cc1 | cell-free assay | – | competition with immobilised ligand | 1 µM | remaining binding | 99%
Nc1ncc(-c2nc(N3CCOCC3)nc(N3CCOCC3)n2)c(C(F)F)n1 | binding | – | competition with immobilised ligand | 10 µM | remaining binding | 80%
Cc1nn(C)cc1-c1nc2c(N3CCN(Cc4ccc(Cl)cc4)CC3)c(Cl)cnc2[nH]1 | binding | – | competition with immobilised ligand | 1 µM | remaining binding | 100%
